Source: ChEMBL document CHEMBL1126794, “2-(Quinuclidin-3-yl)pyrido[4,3-b]indol-1-ones and isoquinolin-1-ones. Potent conformationally restricted 5-HT3 receptor antagonists” (J Med Chem, 1993)

What was measured:
[1] = target: T1, Serotonin 3 (5-HT3) receptor (Rattus norvegicus, UniProt P35563+Q9JJ16); assay: Binding affinity against 5-hydroxytryptamine 3 (5-HT3) receptor in rat brain cortical membranes using radioligand [3H]quipazine; assay type: cell membranes
T1 sequence (P35563 whole entry): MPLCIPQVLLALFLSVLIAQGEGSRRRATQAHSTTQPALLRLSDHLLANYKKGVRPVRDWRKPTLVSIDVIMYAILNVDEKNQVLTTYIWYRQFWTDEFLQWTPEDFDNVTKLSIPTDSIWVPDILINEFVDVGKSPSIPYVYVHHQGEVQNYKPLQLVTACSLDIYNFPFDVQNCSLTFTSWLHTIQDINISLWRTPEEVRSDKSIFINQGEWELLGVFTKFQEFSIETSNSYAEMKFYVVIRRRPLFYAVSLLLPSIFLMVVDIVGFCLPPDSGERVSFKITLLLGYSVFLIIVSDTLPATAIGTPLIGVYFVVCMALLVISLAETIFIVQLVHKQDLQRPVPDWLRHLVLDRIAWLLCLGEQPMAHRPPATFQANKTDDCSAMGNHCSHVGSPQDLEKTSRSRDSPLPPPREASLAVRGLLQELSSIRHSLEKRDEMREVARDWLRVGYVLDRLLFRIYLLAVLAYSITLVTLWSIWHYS
T1 sequence (Q9JJ16 whole entry): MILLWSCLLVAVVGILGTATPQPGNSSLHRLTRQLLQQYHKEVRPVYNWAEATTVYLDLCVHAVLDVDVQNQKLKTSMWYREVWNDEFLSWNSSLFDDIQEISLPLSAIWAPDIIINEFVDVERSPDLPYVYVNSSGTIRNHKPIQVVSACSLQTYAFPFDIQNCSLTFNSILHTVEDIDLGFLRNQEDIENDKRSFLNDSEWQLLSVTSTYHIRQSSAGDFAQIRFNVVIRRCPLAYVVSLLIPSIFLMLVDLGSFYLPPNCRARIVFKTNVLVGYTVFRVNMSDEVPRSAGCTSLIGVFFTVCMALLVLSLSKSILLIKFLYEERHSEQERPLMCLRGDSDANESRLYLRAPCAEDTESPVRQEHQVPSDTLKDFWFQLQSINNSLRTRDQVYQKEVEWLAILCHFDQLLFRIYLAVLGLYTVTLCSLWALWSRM
Procedure, shortened: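 Rat cerebral cortex membranes, washed in 50 mM Tris pH 7.4, incubated 45 min at 25 °C in Tris-Krebs buffer pH 7.4 with 0.3–0.7 nM [3H]quipazine plus 0.1 μM paroxetine. Ten test concentrations from 1e-12 to 1e-4 M. Nonspecific binding defined with 1.0 μM racemic zacopride. Filtration, scintillation counting, IC50 by iterative fit, Ki by Cheng-Prusoff. Means of ≥3 determinations, or of two.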

Canis familiaris [2] = assay: Inhibition of emesis induced by intravenous administration of cisplatin in 6 dogs at 0.3 mg/kg (p<0.01); assay type: functional, Canis lupus familiaris
Procedure, shortened: (§1)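 Dogs, n = 6 per group, given one iv dose of test compound as an aqueous solution through a jugular vein cannula 30 min before iv cisplatin (3 mg/kg). Emetic episodes counted by continuous observation for 5 h after cisplatin. Results given as mean ± value versus control, with significance by Dunnett's t test.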

Canis familiaris [3] = assay: Inhibition of emesis induced by peroral administration of cisplatin in 6 dogs at 1.0 mg/kg (p<0.01); assay type: functional, Canis lupus familiaris; details: route oral
Procedure, shortened: (§2)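 Single oral pretreatment in dogs (n = 6) by liquid gelatin capsule, 30 min before iv cisplatin at 3 mg/kg. Number of emetic episodes monitored continuously for 5 h after cisplatin. Significance versus control by Dunnett's t test.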

Canis familiaris [4] = assay: Inhibition of emesis induced by intravenous administration of cisplatin in 6 dogs at 0.03 mg/kg; assay type: functional, Canis lupus familiaris; procedure, shortened: as §1
Canis familiaris [5] = assay: Inhibition of emesis induced by intravenous administration of cisplatin in 6 dogs at 1 mg/kg (p<0.01); assay type: functional, Canis lupus familiaris; procedure, shortened: as §1
Canis familiaris [6] = assay: Inhibition of emesis induced by peroral administration of cisplatin in 6 dogs at 0.1 mg/kg; assay type: functional, Canis lupus familiaris; details: route oral; procedure, shortened: as §2
Mustela putorius furo [7] = assay: Inhibition of emesis induced by peroral administration of cisplatin in 5 ferrets at 0.03 mg/kg; assay type: functional; details: route oral
Canis familiaris [8] = assay: Inhibition of emesis induced by peroral administration of cisplatin in 6 dogs at 0.01 mg/kg; assay type: functional, Canis lupus familiaris; details: route oral; procedure, shortened: as §2
Canis familiaris [9] = assay: Inhibition of emesis induced by intravenous administration of cisplatin in 6 dogs at 0.1 mg/kg (p<0.01); assay type: functional, Canis lupus familiaris; procedure, shortened: as §1
Canis familiaris [10] = assay: Inhibition of emesis induced by intravenous administration of cisplatin in 6 dogs at 0.01 mg/kg; assay type: functional, Canis lupus familiaris; procedure, shortened: as §1
Mustela putorius furo [11] = assay: Inhibition of emesis induced by peroral administration of cisplatin in 5 ferrets at 0.1 mg/kg (p<0.01); assay type: functional; details: route oral
Mustela putorius furo [12] = assay: Inhibition of emesis induced by peroral administration of cisplatin in 5 ferrets at 0.3 mg/kg (p<0.01); assay type: functional; details: route oral
Canis familiaris [13] = assay: Inhibition of emesis induced by peroral administration of cisplatin in 6 dogs at 0.03 mg/kg; assay type: functional, Canis lupus familiaris; details: route oral; procedure, shortened: as §2
Rattus norvegicus [14] = assay: Potency to inhibit bradycardiac effect measured by Von Bezold-Jarisch assay in 9 anesthetized rats; assay type: functional; design: ID50: unit not given here; details: for ED50: Rattus norvegicus, read-out: ID50 (the source's name)
Procedure, shortened: (§3)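 Male Sprague-Dawley rats, 250–380 g, under urethane (1.5 g/kg ip), with cannulated trachea and femoral veins; heart rate recorded by ECG. Lowest consistent bradycardic dose of 2-methyl-5-HT titrated iv, then given every 12 min. Increasing iv doses given 5 min before each challenge, with saline vehicle group.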

Canis familiaris [15] = assay: Inhibition of emesis induced by peroral administration of cisplatin in 6 dogs at 0.3 mg/kg (p<0.01); assay type: functional, Canis lupus familiaris; details: route oral; procedure, shortened: as §2
Rattus norvegicus [16] = assay: Potency to inhibit bradycardiac effect measured by Von Bezold-Jarisch assay in 4 anesthetized rats; assay type: functional; procedure, shortened: as §3
Rattus norvegicus [17] = assay: Potency to inhibit bradycardiac effect measured by Von Bezold-Jarisch assay in 8 anesthetized rats; assay type: functional; details: read-out: ID50 (the source's name); procedure, shortened: as §3
Rattus norvegicus [18] = assay: Potency to inhibit bradycardiac effect measured by Von Bezold-Jarisch assay in 5 anesthetized rats; assay type: functional; details: read-out: ID50 (the source's name); procedure, shortened: as §3

With `O=c1c2ccccc2ccn1[C@@H]1CN2CCC1CC2` the Ki [1] was 3.98 nM.
For `Cc1nccn1CC1CCc2c(c3ccccc3n2C)C1=O` (stereo not drawn) [ONDANSETRON], the “No. of emetic episodes” value (Canis familiaris [2]) was 1, the “No. of emetic episodes” value (Canis familiaris [3]) was 2 and the “No. of emetic episodes” value (Canis familiaris [4]) was 8.33. For the same compound, the “No. of emetic episodes” value (Canis familiaris [5]) was 1.17, the “No. of emetic episodes” value (Canis familiaris [6]) was 10.5 and the “No. of emetic episodes” value (Mustela putorius furo [7]) was 11.2. The “No. of emetic episodes” value (Canis familiaris [8]) was 12.67, the “No. of emetic episodes” value (Canis familiaris [9]) was 4.83 and the “No. of emetic episodes” value (Canis familiaris [10]) was 13.33. The “No. of emetic episodes” value (Mustela putorius furo [11]) was 2.2, the “No. of emetic episodes” value (Mustela putorius furo [12]) was 4.2 and the “No. of emetic episodes” value (Canis familiaris [13]) was 18.33. The ED50 (Rattus norvegicus [14]) was 2.6 µg/kg and the “No. of emetic episodes” value (Canis familiaris [15]) was 3.17.
Compound `Cc1cccc(C(=O)N[C@@H]2CN3CCC2CC3)c1C` has a Ki [1] of 158 nM.
`O=C1c2cccc3c2[C@@H](CCC3)CN1[C@H]1CN2CCC1CC2` was tested, and the Ki [1] was 3.98 nM.
`Cl.O=c1c2cccc3c2c(cn1[C@H]1CN2CCC1CC2)CCC3` showed an ID50 (Rattus norvegicus [16]) of 2 pKi and a Ki [1] of 7.94 nM.
In the case of `Cl.O=c1c2cccc3c2c(cn1[C@@H]1CN2CCC1CC2)CCC3`, the Ki [1] is reported as 0.158 nM and the ID50 (Rattus norvegicus [14]) is reported as 0.1.
With `Cn1c2ccccc2c2c(=O)n([C@@H]3CN4CCC3CC4)ccc21` the ED50 (Rattus norvegicus [17]) was 0.13 µg/kg.
Work on `Cc1c(C(=O)NC2CN3CCC2CC3)c2ccccc2n1C` (stereo not drawn) yielded a Ki [1] of 39.8 nM.
With `O=c1c2cccc(Cl)c2ccn1[C@@H]1CN2CCC1CC2` the Ki [1] was 2.51 nM.
Work on `O=C1c2ccccc2CCN1C1CN2CCC1CC2` (stereo not drawn) yielded a Ki [1] of 10 nM.
`O=c1c2c3ccccc3n3c2c(cn1[C@H]1CN2CCC1CC2)CCC3` was tested, and the ED50 (Rattus norvegicus [18]) was greater than 2.41 µg/kg.
Work on `CN1[C@@H]2CC[C@H]1C[C@@H](OC(=O)c1c[nH]c3ccccc13)C2` [TROPISETRON] yielded an ED50 (Rattus norvegicus [17]) of 0.4 µg/kg and a Ki [1] of 2 nM.
Compound `CN1C2CCC1CC(n1cc3c4c(cccc4c1=O)CCC3)C2` (stereo not drawn) has an ED50 (Rattus norvegicus [17]) of 0.65 µg/kg and a Ki [1] of 0.794 nM.
`O=C1c2cccc3c2[C@@H](CCC3)CN1C1CN2CCC1CC2` (mixture of isomers) was tested, and the Ki [1] was 0.316 nM.
`Cc1cccc2c(=O)n(C3CN4CCC3CC4)ccc12.Cl` (stereo not drawn) showed an ED50 (Rattus norvegicus [17]) of 0.1 µg/kg and a Ki [1] of 0.631 nM.
`Cn1cc(C(=O)N[C@@H]2CN3CCC2CC3)c2ccccc21` showed a Ki [1] of 0.398 nM.
`O=C(NC1CN2CCC1CC2)c1c2n(c3ccccc13)CCCC2` (stereo not drawn) was tested, and the Ki [1] was 2.51 nM.
For `COc1cccc(C(=O)N[C@@H]2CN3CCC2CC3)c1C`, the Ki [1] was 398 nM.
Work on `Cl.O=c1c2cccc3c2c(cn1C1CN2CCC1CC2)CC3` (stereo not drawn) yielded a Ki [1] of 0.631 nM and an ED50 (Rattus norvegicus [14]) of 0.18 µg/kg.
In the case of `Cl.O=c1c2cccc3c2c(cn1[C@@H]1CN2CCC1CC2)CCCC3`, the ED50 (Rattus norvegicus [17]) is reported as 0.09 µg/kg and the Ki [1] is reported as 0.398 nM.
For `O=c1c2c3ccccc3n3c2c(cn1[C@@H]1CN2CCC1CC2)CCC3`, the ED50 (Rattus norvegicus [14]) was 0.05 µg/kg.
`COc1ccc2c(=O)n([C@@H]3CN4CCC3CC4)cc3c2c1CCC3` showed a Ki [1] of 12.6 nM.
In the case of `COc1cccc2c1CCN(C1CN3CCC1CC3)C2=O` (stereo not drawn), the Ki [1] is reported as 0.2 nM.
